Legend:
[1] = Cytotoxicity against mouse RAW264.7 cells assessed as cell viability at IC50 by MTT assay relative to control; type: cell-based; conditions: read-out: Activity
RAW264.7 [2] = test: Antiinflammatory activity in mouse RAW264.7 cells assessed as inhibition of LPS-induced NO production incubated for 1 hr prior to LPS challenge measured after 24 hrs by Griess method; type: functional, cell-based
Summary of the method: (§1)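 NO release was measured in LPS-stimulated macrophages, and IC50 values were derived from it. Data are mean ± SD of three separate experiments, each run in triplicate.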

[3] = Antiinflammatory activity in mouse J774A1 cells assessed as inhibition of LPS-induced NO production incubated for 1 hr prior to LPS challenge measured after 24 hrs by Griess method; type: functional, cell-based; conditions: J774.A1; summary of the method: as §1
[4] = Cytotoxicity against mouse J774A1 cells assessed as cell viability at IC50 by MTT assay relative to control; type: cell-based, J774.A1; conditions: read-out: Activity
[5] = Antiinflammatory activity in mouse J774A1 cells assessed as inhibition of LPS-induced TNF-alpha production at 20 ug/ml incubated for 1 hr prior to LPS challenge measured after 6 hrs by sandwich ELISA relative to control; type: functional; conditions: J774.A1
Summary of the method: (§2)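 Compounds were tested at 20 µg/mL on LPS-stimulated cells. TNF-α and IL-1β released into the medium were quantified with an ELISA kit following the kit protocol and expressed as % inhibition. Data are mean ± SD of three separate experiments, each run in triplicate.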

RAW264.7 [6] = test: Antiinflammatory activity in mouse RAW264.7 cells assessed as inhibition of LPS-induced IL-1beta production at 20 ug/ml incubated for 1 hr prior to LPS challenge measured after 12 hrs by sandwich ELISA relative to control; type: functional; summary of the method: as §2
RAW264.7 [7] = test: Antiinflammatory activity in mouse RAW264.7 cells assessed as inhibition of LPS-induced TNF-alpha production at 20 ug/ml incubated for 1 hr prior to LPS challenge measured after 6 hrs by sandwich ELISA relative to control; type: functional; summary of the method: as §2
[8] = Antiinflammatory activity in mouse J774A1 cells assessed as inhibition of LPS-induced IL-1beta production at 20 ug/ml incubated for 1 hr prior to LPS challenge measured after 12 hrs by sandwich ELISA relative to control; type: functional; conditions: J774.A1; summary of the method: as §2

Compound	IC50 (RAW264.7 [2]) [µM]	IC50 [3] [µM]	viability [1] [%]	viability [4] [%]	inhibition at 20 µg/mL [5] [%]	inhibition at 20 µg/mL (RAW264.7 [6]) [%]	inhibition at 20 µg/mL (RAW264.7 [7]) [%]	inhibition at 20 µg/mL [8] [%]
C=C(C)[C@@H]1CC[C@]2(C)CC[C@]3(C)[C@H](CC[C@@H]4[C@@]5(C)CCC(=O)C(C)(C)[C@@H]5CC[C@]43C)[C@@H]12 [LUPENONE]	38.5	38.8	89.6	87.7	–	–	–	–
C=C(C)[C@@H]1CC[C@]2(C)CC[C@]3(C)[C@H](CC[C@@H]4[C@@]5(C)CC[C@H](OC(=O)CCC(=O)O)C(C)(C)[C@@H]5CC[C@]43C)[C@@H]12	39.2	39.3	91.3	90.1	–	–	–	–
COC(=O)[C@@H](N)CCCNC(=N)N[N+](=O)[O-] [L-NAME]	69.2	73.2	–	–	–	–	–	–
C=C(C)[C@@H]1CC[C@]2(C)CC[C@]3(C)[C@H](CC[C@@H]4[C@@]5(C)CC[C@H](OC(=O)CC(C)(C)C(=O)O)C(C)(C)[C@@H]5CC[C@]43C)[C@@H]12	39.2	42.6	87.6	83.6	–	–	–	–
C=C(C)[C@@H]1CC[C@]2(C)CC[C@]3(C)[C@H](CC[C@@H]4[C@@]5(C)CC[C@H](N(O)c6ccccc6)C(C)(C)[C@@H]5CC[C@]43C)[C@@H]12	48.7	47.7	79.3	82.5	–	–	–	–
C=C(C)[C@@H]1CC[C@]2(C)CC[C@]3(C)[C@H](CC[C@@H]4[C@@]5(C)CC[C@H](OC(C)=O)C(C)(C)[C@@H]5CC[C@]43C)C12 (single isomer, unassigned) [LUPENYL ACETATE]	36.7	33.2	80.3	83.5	–	–	–	–
C=C(C=O)[C@@H]1CC[C@]2(C)CC[C@]3(C)[C@H](CC[C@@H]4[C@@]5(C)CC[C@H](O)C(C)(C)[C@@H]5CC[C@]43C)[C@@H]12	42.9	37	95.2	92.1	–	–	–	–
C=C(C)[C@@H]1CC[C@]2(C)CC[C@]3(C)[C@H](CC[C@@H]4[C@@]5(C)Cc6c([nH]c7ccc(Cl)cc67)C(C)(C)[C@@H]5CC[C@]43C)[C@@H]12	35.6	33.2	93.3	92.7	–	–	–	–
C=C(C)[C@@H]1CC[C@]2(C)CC[C@]3(C)[C@H](CC[C@@H]4[C@@]5(C)CC[C@H](O)C(C)(C)[C@@H]5CC[C@]43C)[C@@H]12 [LUPEOL]	37.3	34.5	87.3	88.3	–	–	–	–
C=C(C)[C@@H]1CC[C@]2(C)CC[C@]3(C)[C@H](CC[C@@H]4[C@@]5(C)Cc6nccnc6C(C)(C)[C@@H]5CC[C@]43C)[C@@H]12	32.4	32.4	95.2	93.3	–	–	–	–
C=C(C)[C@@H]1CC[C@]2(C)CC[C@]3(C)[C@H](CC[C@@H]4[C@@]5(C)CC/C(=N\O)C(C)(C)[C@@H]5CC[C@]43C)[C@@H]12	46	44.6	95.7	93.6	–	–	–	–
C=C(C)[C@@H]1CC[C@]2(C)CC[C@]3(C)[C@H](CC[C@@H]4[C@@]5(C)CCC(=S)C(C)(C)[C@@H]5CC[C@]43C)[C@@H]12	36.2	36.3	94.3	91.9	–	–	–	–
C=C(C)[C@@H]1CC[C@]2(C)CC[C@]3(C)[C@H](CC[C@@H]4[C@@]5(C)Cc6c([nH]c7ccc(F)cc67)C(C)(C)[C@@H]5CC[C@]43C)[C@@H]12	41.7	41.7	95.2	92.1	–	–	–	–

Continued, in another order:

IC50 (RAW264.7 [2]) [µM]	IC50 [3] [µM]	Compound	viability [1] [%]	viability [4] [%]	inhibition at 20 µg/mL [5] [%]	inhibition at 20 µg/mL (RAW264.7 [6]) [%]	inhibition at 20 µg/mL (RAW264.7 [7]) [%]	inhibition at 20 µg/mL [8] [%]
22.6	25.2	C=C(C)[C@@H]1CC[C@]2(C)CC[C@]3(C)[C@H](CC[C@@H]4[C@@]5(C)Cc6c([nH]c7ccc(I)cc67)C(C)(C)[C@@H]5CC[C@]43C)[C@@H]12	95.2	93.3	37	22.9	42.3	17.3
30.6	28.6	C=C(C)[C@@H]1CC[C@]2(C)CC[C@]3(C)[C@H](CC[C@@H]4[C@@]5(C)Cc6c([nH]c7c(CC)cccc67)C(C)(C)[C@@H]5CC[C@]43C)[C@@H]12	91.5	91.7	29.4	11.4	39.1	10.1
25.9	23.2	C=C(C)[C@@H]1CC[C@]2(C)CC[C@]3(C)[C@H](CC[C@@H]4[C@@]5(C)Cc6c([nH]c7c(C)ccc(C)c67)C(C)(C)[C@@H]5CC[C@]43C)[C@@H]12	93.2	91.5	31.1	22.8	32.8	17.2
27.8	28.6	C=C(C)[C@@H]1CC[C@]2(C)CC[C@]3(C)[C@H](CC[C@@H]4[C@@]5(C)Cc6c([nH]c7ccc(C)cc67)C(C)(C)[C@@H]5CC[C@]43C)[C@@H]12	89.3	87	–	–	–	–
23.9	18.4	C=C(C)[C@@H]1CC[C@]2(C)CC[C@]3(C)[C@H](CC[C@@H]4[C@@]5(C)Cc6c([nH]c7ccc(Br)cc67)C(C)(C)[C@@H]5CC[C@]43C)[C@@H]12	91.4	90.8	31.5	19.7	39.2	16.2
31.7	31.7	C=C(C)[C@@H]1CC[C@]2(C)CC[C@]3(C)[C@H](CC[C@@H]4[C@@]5(C)Cc6c([nH]c7ccccc67)C(C)(C)[C@@H]5CC[C@]43C)[C@@H]12	91.8	90.3	–	–	–	–
11	18.5	COc1cc(/C=C/C(=O)CC(=O)/C=C/c2ccc(O)c(OC)c2)ccc1O [CURCUMIN]	–	–	–	–	–	–

Reference: ChEMBL document CHEMBL3352443, “Synthesis of new heterocyclic lupeol derivatives as nitric oxide and pro-inflammatory cytokine inhibitors” (Bioorg Med Chem Lett, 2014)
